Source: ChEMBL document CHEMBL4689842, “EUbOPEN Chemogenomics Library wave 1” (2021)
Values joined by “and” are separate entries in the source; they are usually repeats but may differ in a detail not shown here. Equal entries are not always repeated.

System: U2OS
Assay: Multiplex assay against U2OS
Type: toxicity, cell-based
Conditions: human
In short: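 Per cents of healthy-nucleus cells form the tubulin, mitochondrial-mass and membrane-permeability phenotype values. Live cells were stained at seeding with Hoechst33342, BioTracker Green Microtubule Cytoskeleton Dye, MitoTracker Red and Annexin V Alexa Fluor 680. After compound addition they were imaged on a CQ1 microscope at 37°C and 5% CO2, and CellPathfinder machine-learning gating split them into Hoechst high-intensity objects or normal cells, normal cells into healthy, pyknosed or fragmented nuclei, and pyknosed cells into mitotic or apoptotic.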

[1] = 12 h, 1 µM, compound concentration 1 uM, replicate 1
[2] = 12 h, 1 µM, compound concentration 1 uM, replicate 2
[3] = 12 h, 10 µM, compound concentration 10 uM, replicate 1
[4] = 12 h, 10 µM, compound concentration 10 uM, replicate 2
[5] = 24 h, 1 µM, compound concentration 1 uM, replicate 1
[6] = 24 h, 1 µM, compound concentration 1 uM, replicate 2
[7] = 24 h, 10 µM, compound concentration 10 uM, replicate 1
[8] = 24 h, 10 µM, compound concentration 10 uM, replicate 2
[9] = 48 h, 1 µM, compound concentration 1 uM, replicate 1
[10] = 48 h, 1 µM, compound concentration 1 uM, replicate 2
[11] = 48 h, 10 µM, compound concentration 10 uM, replicate 1
[12] = 48 h, 10 µM, compound concentration 10 uM, replicate 2

## c1cn2cc(-c3ccc4cn[nH]c4c3)nc(Nc3ccc(N4CCOCC4)cc3)c2n1 [ENTOSPLETINIB]
[1]
  Population Apoptotic (%): 32%
  Population Fragmented Nuclei (%): 13%
  Population Healthy Nuclei (%): 66%
  Population Hoechst High Intensity Objects (%): 4%
  Population Membrane Permeable-Phenotype (%): 13%
  Population Mitochondria Different-Phenotype (%): 36%
  Population Mitotic Cells (%): 67%
  Population Normal (%): 95%
  Population Pyknosed Nuclei (%): 20%
  Population Tubulin-Different-Phenotype (%): 41%
  Total Cell Count: 172
[2]
  Population Apoptotic (%): 40%
  Population Fragmented Nuclei (%): 16%
  Population Healthy Nuclei (%): 73%
  Population Hoechst High Intensity Objects (%): 5%
  Population Membrane Permeable-Phenotype (%): 10%
  Population Mitochondria Different-Phenotype (%): 23%
  Population Mitotic Cells (%): 60%
  Population Normal (%): 94%
  Population Pyknosed Nuclei (%): 9%
  Population Tubulin-Different-Phenotype (%): 25%
  Total Cell Count: 59
[3]
  Population Apoptotic (%): 76%
  Population Fragmented Nuclei (%): 37%
  Population Healthy Nuclei (%): 7%
  Population Membrane Permeable-Phenotype (%): 12%
  Population Mitochondria Different-Phenotype (%): 61%
  Population Mitotic Cells (%): 23%
  Population Pyknosed Nuclei (%): 55%
  Population Tubulin-Different-Phenotype (%): 73%
  Total Cell Count: 161
[4]
  Population Apoptotic (%): 92%
  Population Fragmented Nuclei (%): 30%
  Population Healthy Nuclei (%): 2%
  Population Hoechst High Intensity Objects (%): 25%
  Population Membrane Permeable-Phenotype (%): 21%
  Population Mitochondria Different-Phenotype (%): 82%
  Population Mitotic Cells (%): 7%
  Population Normal (%): 74%
  Population Pyknosed Nuclei (%): 67%
  Population Tubulin-Different-Phenotype (%): 78%
  Total Cell Count: 56
[5]
  Population Apoptotic (%): 37%
  Population Fragmented Nuclei (%): 12%
  Population Healthy Nuclei (%): 70%
  Population Membrane Permeable-Phenotype (%): 4%
  Population Mitochondria Different-Phenotype (%): 33%
  Population Mitotic Cells (%): 62%
  Population Pyknosed Nuclei (%): 16%
  Population Tubulin-Different-Phenotype (%): 24%
  Total Cell Count: 182
[6]
  Population Apoptotic (%): 14%
  Population Fragmented Nuclei (%): 14%
  Population Healthy Nuclei (%): 74%
  Population Hoechst High Intensity Objects (%): 4%
  Population Membrane Permeable-Phenotype (%): 17%
  Population Mitochondria Different-Phenotype (%): 15%
  Population Mitotic Cells (%): 85%
  Population Normal (%): 95%
  Population Pyknosed Nuclei (%): 11%
  Population Tubulin-Different-Phenotype (%): 21%
  Total Cell Count: 78
[7]
  Population Apoptotic (%): 70%
  Population Fragmented Nuclei (%): 35%
  Population Healthy Nuclei (%): 6%
  Population Hoechst High Intensity Objects (%): 23%
  Population Membrane Permeable-Phenotype (%): 7%
  Population Mitochondria Different-Phenotype (%): 49%
  Population Mitotic Cells (%): 29%
  Population Normal (%): 76%
  Population Pyknosed Nuclei (%): 57%
  Population Tubulin-Different-Phenotype (%): 53%
  Total Cell Count: 186
[8]
  Population Apoptotic (%): 89%
  Population Fragmented Nuclei (%): 33%
  Population Healthy Nuclei (%): 2%
  Population Hoechst High Intensity Objects (%): 26%
  Population Membrane Permeable-Phenotype (%): 8%
  Population Mitochondria Different-Phenotype (%): 36%
  Population Mitotic Cells (%): 10%
  Population Normal (%): 73%
  Population Pyknosed Nuclei (%): 64%
  Population Tubulin-Different-Phenotype (%): 20%
  Total Cell Count: 65
[9]
  Population Apoptotic (%): 46%
  Population Fragmented Nuclei (%): 9%
  Population Membrane Permeable-Phenotype (%): 4%
  Population Mitochondria Different-Phenotype (%): 14%
  Population Mitotic Cells (%): 53%
  Population Pyknosed Nuclei (%): 12%
  Population Tubulin-Different-Phenotype (%): 13%
  Total Cell Count: 206
[10]
  Population Apoptotic (%): 37%
  Population Fragmented Nuclei (%): 11%
  Population Healthy Nuclei (%): 77%
  Population Hoechst High Intensity Objects (%): 3%
  Population Membrane Permeable-Phenotype (%): 22%
  Population Mitochondria Different-Phenotype (%): 20%
  Population Mitotic Cells (%): 62%
  Population Normal (%): 96%
  Population Pyknosed Nuclei (%): 10%
  Population Tubulin-Different-Phenotype (%): 22%
  Total Cell Count: 111
[11]
  Population Apoptotic (%): 59%
  Population Fragmented Nuclei (%): 33%
  Population Healthy Nuclei (%): 7%
  Population Hoechst High Intensity Objects (%): 29%
  Population Membrane Permeable-Phenotype (%): 7%
  Population Mitochondria Different-Phenotype (%): 21%
  Population Mitotic Cells (%): 40%
  Population Normal (%): 70%
  Population Pyknosed Nuclei (%): 58%
  Population Tubulin-Different-Phenotype (%): 16%
  Total Cell Count: 232
[12]
  Population Apoptotic (%): 82%
  Population Fragmented Nuclei (%): 34%
  Population Healthy Nuclei (%): 2%
  Population Hoechst High Intensity Objects (%): 28%
  Population Membrane Permeable-Phenotype (%): 20%
  Population Mitochondria Different-Phenotype (%): 30%
  Population Mitotic Cells (%): 17%
  Population Normal (%): 71%
  Population Pyknosed Nuclei (%): 63%
  Population Tubulin-Different-Phenotype (%): 20%
  Total Cell Count: 79

## Cn1cc(C2=C(c3cn(C4CCN(Cc5ccccn5)CC4)c4ccccc34)C(=O)NC2=O)c2ccccc21 [ENZASTAURIN]
[1]
  Population Apoptotic (%): 65% and 50%
  Population Fragmented Nuclei (%): 20% and 9%
  Population Healthy Nuclei (%): 30% and 78%
  Population Hoechst High Intensity Objects (%): 4% and 5%
  Population Membrane Permeable-Phenotype (%): 58%
  Population Mitotic Cells (%): 34% and 50%
  Population Normal (%): 95% and 94%
  Population Tubulin-Different-Phenotype (%): 48%
  Total Cell Count: 159 and 95
[2]
  Population Apoptotic (%): 76% and 37%
  Population Fragmented Nuclei (%): 18% and 16%
  Population Healthy Nuclei (%): 45% and 70%
  Population Hoechst High Intensity Objects (%): 11% and 17%
  Population Membrane Permeable-Phenotype (%): 63% and 33%
  Population Mitotic Cells (%): 23% and 62%
  Population Normal (%): 88% and 82%
  Population Pyknosed Nuclei (%): 35% and 13%
  Population Tubulin-Different-Phenotype (%): 100% and 34%
  Total Cell Count: 147 and 102
[5]
  Population Apoptotic (%): 89% and 53%
  Population Fragmented Nuclei (%): 15% and 5%
  Population Normal (%): 83% and 96%
  Total Cell Count: 194 and 119
[6]
  Population Apoptotic (%): 62%
  Population Fragmented Nuclei (%): 14% and 8%
  Population Hoechst High Intensity Objects (%): 14% and 10%
  Population Membrane Permeable-Phenotype (%): 19%
  Population Mitotic Cells (%): 37%
  Population Normal (%): 85% and 89%
  Population Tubulin-Different-Phenotype (%): 17%
  Total Cell Count: 149 and 124
